Assay outcomes: PubChem BioAssay, The Scripps Research Institute Molecular Screening Center
The entries come from a sample that favours hits as a whole.
RORA inh = blocks the human nuclear receptor RORA; P35398; CHO-K1 Gal4-RORA LBD luciferase reporter, luminescence; inhibition, % at 10 µM; 65,000 tested, 0.43% active; AID 561;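 active = inhibition above the mean of all tested compounds plus 3 SD, cut at about 52% in these data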;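 also: 0% = RORA-transfected cells with DMSO and 100% = mock-transfected cells lacking RORA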
Target sequence (P35398 whole entry, looked up, the tested form may be a part): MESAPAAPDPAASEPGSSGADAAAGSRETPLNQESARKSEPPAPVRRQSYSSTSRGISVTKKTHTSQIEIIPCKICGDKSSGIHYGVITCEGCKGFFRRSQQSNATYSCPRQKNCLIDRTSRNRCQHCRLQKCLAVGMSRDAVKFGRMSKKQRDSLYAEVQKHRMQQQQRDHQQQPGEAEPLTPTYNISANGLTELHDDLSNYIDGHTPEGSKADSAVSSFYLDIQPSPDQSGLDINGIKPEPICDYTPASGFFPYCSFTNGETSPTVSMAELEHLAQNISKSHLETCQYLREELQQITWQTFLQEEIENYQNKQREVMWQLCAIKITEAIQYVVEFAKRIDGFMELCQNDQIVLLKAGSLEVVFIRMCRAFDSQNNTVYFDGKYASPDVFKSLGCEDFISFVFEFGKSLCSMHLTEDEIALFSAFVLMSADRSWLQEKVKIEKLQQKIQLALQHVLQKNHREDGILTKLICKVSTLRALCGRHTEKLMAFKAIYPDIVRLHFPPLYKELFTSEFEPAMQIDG
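Test system: CHO-K1 cells with Gal4-hRORA LBD fusion and pG5-luc reporter / Compound: single concentration per compound, 10 µM final / Schedule: 20 h compound treatment, 37 °C / Signal: luminescence from basal luciferase reporter expression / Read-out: % inhibition / Control set: mock-transfected cells as 100%, +RORA DMSO cells as 0% / Replicates: tested once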
* = called active by the depositor.

SMILES	RORA inh
Cc1cccc(-n2ncc3c(N(C)Cc4ccccc4)ncnc32)c1	-55.5
N#Cc1c(NC(=O)CSc2ncnc3sccc23)oc(-c2ccco2)c1-c1ccco1	0.2
Brc1ccc(-c2nc(-c3ccccc3)no2)o1	-68.4
CCOc1ccccc1N(CC(=O)Nc1ccc(C)cc1)S(C)(=O)=O	-5.9
CCCCn1nnc(NC(=O)CC23CC4CC(CC(C4)C2)C3)n1	17.8
O=C(NCCC1=CCCCC1)N[C@@H](Cc1ccccc1)C(=O)O	-2.6
COC(=O)c1c(NC(=O)CC2SCC(C(=O)OC)NC2=O)sc2c1CCCC2 (configuration not stated)	-51.7
CCn1cc(C(=O)NCCCN2CC(C)CC(C)C2)c2cc(OC)c(OC)cc2c1=O (configuration not stated)	14.0
c1ccc(-c2cn3c4c(sc3n2)CCCC4)cc1	73.8*
c1ccc2c(c1)CCN(c1nc3cc4c(cc3s1)OCCO4)C2	63.6*
Clc1ccc(-c2nnc(NC3=NCCCCC3)o2)cc1	65.3*
O=C(NCCN1CCOCC1)C1CC(=O)N(c2ccc(F)c(Cl)c2)C1 (configuration not stated)	-7.1
COc1ccc(CNC(=O)CN(CC2CCCO2)C(=O)CNS(=O)(=O)c2ccc(F)cc2)cc1 (configuration not stated)	20.0
CN1CCC2(CC1)Nc1nc(SCc3ccc(Cl)cc3)nn1C1=C2CN(C)CC1	6.9
CN(C)c1ccc(NC(=S)c2ccccn2)cc1	84.0*
C=CCOc1nc2c(c(=O)n(C)c(=O)n2C)n1Cc1ccc(Cl)cc1	57.9*
CCN1CCN(C(CNS(=O)(=O)c2ccc(OC)cc2)c2cccnc2)CC1 (configuration not stated)	-10.8
Cc1nc(NC(C)c2ccccc2)c2oc3ccccc3c2n1 (configuration not stated)	58.1*
Cc1nc2ccc(S(=O)(=O)NCC(=O)N3CCc4ccccc4C3)cc2s1	-16.3
Fc1ccc(-c2nnc(-c3ccc(Cl)cc3)o2)cc1	-56.1
CC1CCN(c2nc3c(c(=O)n(C)c(=O)n3C)n2Cc2ccccc2)CC1	-13.7
CCOC(=O)C1CCN(S(=O)(=O)C(F)(F)c2nc3ccccc3s2)CC1	-71.0
COC(=O)C1=C(CN2CCCc3ccccc32)NC(=O)NC1c1ccc(F)cc1 (configuration not stated)	77.6*
c1ccc(Cn2c(-c3ccco3)nc3nc4ccccc4nc32)cc1	-75.1
O=C(Nc1ccc(N2CCOCC2)c(Cl)c1)c1ncn[nH]1	-7.6
SMILES	RORA inh
Cc1c(C(=O)NCc2cccnc2)sc2nc(-c3ccccc3)cn12	-53.5
CCc1nnc2c3cnn(-c4ccc(C)c(C)c4)c3ncn12	-56.9
Cc1ccc(-c2nc(-c3ccccn3)no2)cc1Cl	80.7*
CC(=O)c1sc(NC(=O)C2(F)C(F)(F)C(F)(F)C(F)(F)C(F)(F)C2(F)F)nc1C	89.5*
CCCCCn1c(CN2CCN(Cc3ccccc3)CC2)nc2c1c(=O)n(C)c(=O)n2C	11.6
CCCCNc1cc(C)nc(NCc2ccccc2)n1	57.0*
CC(=O)Nn1c(-c2ccccc2)cc2ccccc21	-14.3
COC(=O)c1cccc(NC(=O)Cn2nnc3ccccc32)c1	13.0
COc1ccc(-c2nsc3c(N4CCN(S(=O)(=O)c5ccccc5)CC4)ncnc23)cc1	14.0
Cc1c(C(=O)O)[nH]c2c1C(=O)CC(c1ccc(Cl)cc1)C2 (configuration not stated)	-9.2
O=C(Nc1ccc(N2CCOCC2)c(Cl)c1)C1CCCCC1	-49.4
CCCCS(=O)(=O)/C=C\C=C/S(=O)(=O)CCCC	91.2*
COc1cccc(NC(=O)CNC(C)CCC(C)C)c1 (configuration not stated)	14.0
COC(=O)c1sc(NC(=O)c2ccoc2C)nc1C	-8.0
Cc1cc(NC(=O)c2ccco2)ncc1NC(=O)Cc1ccccc1	-56.9
Fc1ccc(-c2nnc(CN3CCN(c4ncc(C(F)(F)F)cc4Cl)CC3)o2)cc1	-6.6
Cc1nc(NC(=O)C2CC3CCCC(C2)C3=O)sc1C (configuration not stated)	-62.1
CC(OC(=O)c1ccco1)C(=O)NCc1cccs1 (configuration not stated)	10.0
FC(F)(F)c1cc(-c2ccccc2)nc(N2CCCCCC2)n1	6.2
N#Cc1c(N)nc2c(c1-c1ccncc1)CCCCCC2	9.5
O=C(c1ccc2c(c1)OCO2)N1CCc2ccccc2C1	-66.0
CCCn1c(-c2ccc(OC)cc2)nc2nc3ccccc3nc21	-3.7
COc1ccccc1CNC(=O)C1COc2ccccc2O1 (configuration not stated)	1.9
Cc1cc(C(=O)CN2C(=O)NC3(CCCc4ccccc43)C2=O)c(C)n1Cc1cccs1 (configuration not stated)	-30.5
Clc1cc(Cl)c(OCc2nc(-c3ccccn3)no2)cc1Cl	-52.2
SMILES	RORA inh
CCCC(NS(=O)(=O)c1ccc(Br)cc1)C(=O)O (configuration not stated)	23.3
c1ccc(Nc2nc3ccccc3[nH]2)nc1	-78.6
CC(=O)Nc1ccc(S(=O)(=O)NCCNC(=O)c2ccccc2F)cc1	3.7
O=c1oc2c3c4c(cc2cc1-c1nc2ccccc2[nH]1)CCCN4CCC3	-52.1
COc1ccccc1CCC(=O)Nc1nc2ccccc2[nH]1	-18.7
Cc1c(Cl)ccc2c1NC(=O)C21NC(CCC(N)=O)[C@H]2C(=O)N(c3ccc(Cl)cc3)C(=O)[C@H]21 (some centres not stated)	-13.6
O=S(=O)(c1ccccc1)N1CCN(c2cc(-c3ccccc3)nc3ncnn23)CC1	69.7*
COC(=O)c1sc2nc(N3CCCCC3)c3c(c2c1N)CC(C)(C)N(C)C3	-0.6
CN1CCN(C(=O)CN(c2cccc(Cl)c2)S(=O)(=O)c2ccccc2)CC1	-47.9
CCCCN1c2cc(C)c(O)cc2C(C(=O)OCC)C1C (configuration not stated)	5.1
CCOC(=O)c1ccc2c(c1)NC(=O)C(N1CCN(c3ccc(OC)cc3)CC1)S2 (configuration not stated)	-44.8
CC(C)C(=O)Nc1ccc2c(c1)C(=O)N(CCC(=O)O)C2=O	2.7
COc1ccc(-c2cc3nc4n(c(=O)c3s2)CCOC4)cc1	60.2*
Cc1nc2ccc(NC(=O)Cc3cccs3)cc2s1	-53.4
O=S(=O)(NC1CCCCCC1)c1cccc2cccnc12	16.7
Cn1c(=O)c2c3c(sc2n2c(SCC(=O)c4ccc(Cl)cc4)nnc12)COC(C)(C)C3	6.7
COc1nc(N(C#N)CC(N)=O)nc(N2CCCC2)n1	-0.2
O=C(Nc1nnc(C(F)(F)F)s1)c1cccnc1	-65.8
COc1ccc(S(=O)(=O)Nc2nnc(C(C)(C)C)s2)cc1	-16.8
CCN1CCN(C(=O)c2cc3nc(-c4ccccc4)cc(C(F)(F)F)n3n2)CC1	10.8
Clc1ccc(OCc2nnc(-c3ccccc3Br)o2)c(Cl)c1	-90.4
CC1(C)CC(=O)c2cc(OCC(=O)NCCN3CCCc4ccccc43)ccc2O1	-4.6
COc1ccc2nc(NCc3ccccc3)[nH]c2c1	-51.7
Cc1oc(-c2ccc3c(c2)OCCO3)cc1C(=O)O	74.9*
CCc1nn2c(=O)cc(N3CCN(c4cc(C)nc5ccccc45)CC3)nc2s1	-0.7
COc1cccc(NC(=O)Cn2c(SCC(=O)N3CCOCC3)nc3ccccc32)c1	-16.7
Cc1onc(-c2ccccc2Cl)c1C(=O)NCCN1Cc2ccccc2C1=O	-2.2
